In ChEMBL document CHEMBL1955716, “Synthesis and evaluation of CS-2100, a potent, orally active and S1P(3)- sparing S1P(1) agonist” (Eur J Med Chem, 2012):
Active and inactive are the calls of the source. No cut-off for these calls is given here.

Columns and labels:
[1] = Agonist activity at rat S1P3 receptor expressed in CHO-K1 cells assessed as induction of GTPgammaS binding; assay type: cell-based
Method in brief: (§1)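 Membranes from CHO cells expressing rat or human S1P1 or S1P3, homogenized in 5 mM Tris–HCl pH 7.4, 0.25 M sucrose, 1 mM EDTA, 1 mM EGTA and spun at 100,000 × g for 60 min at 4 °C. Serial compound dilutions added to 1–10 µg protein/well, and [35S]GTPγS binding measured. EC50 is the midpoint between vehicle binding ratio and maximal response. Selectivity is the S1P3/S1P1 EC50 ratio.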

Homo sapiens = organism: Homo sapiens; experiment: Selectivity ratio of EC50 for human S1P3 receptor to EC50 for human S1P1 receptor; method in brief: as §1
Rattus norvegicus [2] = organism: Rattus norvegicus; experiment: Selectivity ratio of EC50 for rat S1P3 receptor to EC50 for rat S1P1 receptor; method in brief: as §1
[3] = biological target: Sphingosine 1-phosphate receptor 1 (Rattus norvegicus, UniProt P48303); experiment: Agonist activity at rat S1P1 receptor expressed in CHO-K1 cells assessed as induction of GTPgammaS binding; assay type: functional, cell-based; method in brief: as §1
Sphingosine 1-phosphate receptor 1, sequence (P48303 whole entry): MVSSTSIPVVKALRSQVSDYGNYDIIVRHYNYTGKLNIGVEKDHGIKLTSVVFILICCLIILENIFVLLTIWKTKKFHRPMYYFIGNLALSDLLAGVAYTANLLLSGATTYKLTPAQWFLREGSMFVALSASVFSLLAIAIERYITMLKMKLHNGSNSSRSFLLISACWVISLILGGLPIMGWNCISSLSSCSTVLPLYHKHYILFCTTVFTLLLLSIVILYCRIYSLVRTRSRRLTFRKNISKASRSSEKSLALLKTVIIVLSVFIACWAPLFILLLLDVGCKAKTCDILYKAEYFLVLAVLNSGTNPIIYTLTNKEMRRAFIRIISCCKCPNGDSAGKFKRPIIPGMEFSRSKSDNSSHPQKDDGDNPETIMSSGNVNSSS

[4] = biological target: Sphingosine 1-phosphate receptor 3 (Homo sapiens, UniProt Q99500); experiment: Agonist activity at human S1P3 receptor expressed in CHO-K1 cells assessed as induction of GTPgammaS binding; assay type: functional, cell-based; method in brief: as §1
Sphingosine 1-phosphate receptor 3, sequence (Q99500 whole entry): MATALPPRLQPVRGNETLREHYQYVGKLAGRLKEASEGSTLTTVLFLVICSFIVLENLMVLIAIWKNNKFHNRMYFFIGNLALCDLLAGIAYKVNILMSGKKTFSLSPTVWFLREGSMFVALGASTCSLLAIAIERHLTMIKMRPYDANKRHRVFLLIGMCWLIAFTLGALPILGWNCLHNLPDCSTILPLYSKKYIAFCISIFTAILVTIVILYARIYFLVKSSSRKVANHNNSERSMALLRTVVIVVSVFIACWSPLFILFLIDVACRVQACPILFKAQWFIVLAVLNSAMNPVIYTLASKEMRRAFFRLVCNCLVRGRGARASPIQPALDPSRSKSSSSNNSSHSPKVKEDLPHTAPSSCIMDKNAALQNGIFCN

Rattus norvegicus [5] = experiment: Immunomodulatory activity in Lewis rat assessed as decrease in peripheral blood lymphocyte numbers at 0.1 mg/kg, po after 8 hrs relative to control; assay type: functional; parameters: scale not given: the % may be the effect or the level left
Method in brief: (§2)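 Male Lewis rats, 5 weeks old, 5 per group. Single oral dose (0.1 or 1 mg/kg) suspended in 1% w/v methyl cellulose #400 at 5 ml/kg; vehicle controls. Postcaval vein blood taken under ether anesthesia at 0.5–48 h into EDTA tubes. Absolute lymphocytes counted on a full blood count analyzer, expressed relative to vehicle control, mean ± SE.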

Rattus norvegicus [6] = experiment: Immunomodulatory activity in Lewis rat assessed as decrease in peripheral blood lymphocyte numbers at 1 mg/kg, po after 8 hrs relative to control; assay type: functional; parameters: scale not given: the % may be the effect or the level left; method in brief: as §2
Rattus norvegicus [7] = experiment: Immunomodulatory activity in Lewis rat assessed as decrease in peripheral blood lymphocyte numbers at 0.1 to 1 mg/kg, po after 24 to 48 hrs; assay type: functional, organism-based; method in brief: as §2
Rattus norvegicus [8] = experiment: Antiarthritic activity in po dosed Lewis rat assessed as reduction of adjuvant-induced right hind foot volume administered as qd for 18 days; assay type: functional; settings: 432 h, read-out: ID50 (the source's name)
Method in brief: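 Lewis rats injected intradermally with adjuvant (0.05 ml) in the right hind footpad. Oral dosing at 0.1, 0.3, 1 or 3 mg/kg in 1% methyl cellulose, 5 ml/kg, once daily from Day 0 for 18 days; uninjected normal group. Right foot volume measured by plethysmometer on Days 0–18. % inhibition computed against control and normal, and ID50 taken by least-squares regression of % inhibition against log dose at Day 18.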

Mus musculus [9] = experiment: Antimultiple sclerosis activity in C57BL/6J mouse assessed as reduction of experimental autoimmune encephalomyelitis score at 0.3 mg/kg, po qd for 23 days; assay type: functional, organism-based; parameters: dose 0.3 mg/kg
Mus musculus [10] = experiment: Antimultiple sclerosis activity in C57BL/6J mouse assessed as reduction of experimental autoimmune encephalomyelitis score at 1 mg/kg, po qd for 23 days; assay type: functional, organism-based; parameters: dose 1 mg/kg
[11] = Cmax in Lewis rat at 0.1 mg/kg, po; assay type: ADME, organism-based; parameters: dose 0.1 mg/kg, route oral; settings: in vivo
Method in brief: (§3)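 Male Lewis rats given a single oral dose (0.1 or 1 mg/kg) suspended in 1% methyl cellulose; plasma taken from the blood samples of the lymphocyte-count study, 5 rats per time point up to 72 h. Drug quantified by LC–MS/MS after solid-phase extraction on a C18 column. Noncompartmental parameters calculated from mean concentrations.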

[12] = Tmax in Lewis rat at 0.1 mg/kg, po; assay type: ADME, organism-based; parameters: dose 0.1 mg/kg, route oral; settings: in vivo; method in brief: as §3
[13] = Terminal half life in Lewis rat at 0.1 mg/kg, po; assay type: ADME, organism-based; parameters: dose 0.1 mg/kg, route oral; settings: in vivo, read-out: beta t1/2 (converted); method in brief: as §3
[14] = AUC (0 to 72 hrs) in Lewis rat at 0.1 mg/kg, po; assay type: ADME, organism-based; parameters: time < 72 hr, dose 0.1 mg/kg, route oral; settings: plasma; method in brief: as §3
[15] = Cmax in Lewis rat at 1 mg/kg, po; assay type: ADME, organism-based; parameters: dose 1 mg/kg, route oral; settings: in vivo; method in brief: as §3
[16] = Tmax in Lewis rat at 1 mg/kg, po; assay type: ADME, organism-based; parameters: dose 1 mg/kg, route oral; settings: in vivo; method in brief: as §3
[17] = Terminal half life in Lewis rat at 1 mg/kg, po; assay type: ADME, organism-based; parameters: dose 1 mg/kg, route oral; settings: in vivo, read-out: beta t1/2 (converted); method in brief: as §3
[18] = AUC (0 to 72 hrs) in Lewis rat at 1 mg/kg, po; assay type: ADME, organism-based; parameters: time < 72 hr, dose 1 mg/kg, route oral; settings: plasma; method in brief: as §3
[19] = Cmax in C57BL/6J mouse at 1 mg/kg, po; assay type: ADME, organism-based; parameters: dose 1 mg/kg, route oral; settings: in vivo
Method in brief: (§4)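 Male C57BL/6J mice given 1 mg/kg orally at 5 ml/kg as a solution in dimethyl acetamide/25% Purebright/water (1/8/1). Plasma assayed by LC–MS/MS after solid-phase extraction, 5 animals per time point. Noncompartmental analysis performed on mean concentrations.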

[20] = Tmax in C57BL/6J mouse at 1 mg/kg, po; assay type: ADME, organism-based; parameters: dose 1 mg/kg, route oral; settings: in vivo; method in brief: as §4
[21] = Terminal half life in C57BL/6J mouse at 1 mg/kg, po; assay type: ADME, organism-based; parameters: dose 1 mg/kg, route oral; settings: in vivo, read-out: beta t1/2 (converted); method in brief: as §4
[22] = AUC (0 to 72 hrs) in C57BL/6J mouse at 1 mg/kg, po; assay type: ADME, organism-based; parameters: time < 72 hr, dose 1 mg/kg, route oral; settings: plasma; method in brief: as §4
Rattus norvegicus [23] = experiment: Drug metabolism in po dosed rat plasma assessed as 4-PBA level; assay type: ADME, organism-based; settings: in vivo
Rhesus monkey = experiment: Drug metabolism in po dosed monkey plasma assessed as 4-PBA level; assay type: ADME, organism-based, Macaca mulatta; settings: in vivo
[24] = Metabolic stability in liver microsomes assessed as 4-PBA level; assay type: ADME, Microsome
[25] = Metabolic stability in liver microsomes assessed as degradation of 1,2,4-oxadiazole ring; assay type: ADME, Microsome
[26] = biological target: T1, Sphingosine 1-phosphate receptor 4 (Homo sapiens, UniProt O95977); experiment: Agonist activity at human S1P4 receptor; assay type: functional
T1 sequence (O95977 whole entry): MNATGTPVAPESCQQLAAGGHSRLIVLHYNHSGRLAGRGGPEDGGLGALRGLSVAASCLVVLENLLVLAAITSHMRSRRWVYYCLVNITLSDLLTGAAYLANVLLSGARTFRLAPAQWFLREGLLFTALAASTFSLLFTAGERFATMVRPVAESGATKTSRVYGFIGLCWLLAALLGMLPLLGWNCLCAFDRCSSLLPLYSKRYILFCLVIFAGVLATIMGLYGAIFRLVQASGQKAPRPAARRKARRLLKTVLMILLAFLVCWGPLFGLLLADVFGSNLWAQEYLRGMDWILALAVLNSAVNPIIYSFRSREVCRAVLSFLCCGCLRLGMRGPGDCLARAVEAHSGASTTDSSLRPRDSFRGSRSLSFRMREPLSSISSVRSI

[27] = biological target: Sphingosine 1-phosphate receptor 5 (Homo sapiens, UniProt Q9H228); experiment: Agonist activity at human S1P5 receptor; assay type: functional
Sphingosine 1-phosphate receptor 5, sequence (Q9H228 whole entry): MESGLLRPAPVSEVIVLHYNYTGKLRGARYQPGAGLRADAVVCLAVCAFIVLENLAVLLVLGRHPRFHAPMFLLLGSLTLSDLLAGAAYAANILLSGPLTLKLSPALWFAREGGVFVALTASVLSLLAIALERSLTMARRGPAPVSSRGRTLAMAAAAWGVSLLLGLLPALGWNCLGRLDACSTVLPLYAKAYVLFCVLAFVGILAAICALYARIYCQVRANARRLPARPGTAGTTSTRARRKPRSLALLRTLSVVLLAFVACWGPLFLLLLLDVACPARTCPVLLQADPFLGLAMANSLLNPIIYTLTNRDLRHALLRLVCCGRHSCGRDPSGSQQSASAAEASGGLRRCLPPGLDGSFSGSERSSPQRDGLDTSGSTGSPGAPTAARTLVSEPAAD

Structure (SMILES): Cc1ccc(CCCC(=O)c2ccc(CC[C@@](C)(N)COP(=O)(O)O)n2C)cc1
- EC50 [1]: 200 nM
- Ratio EC50 (Homo sapiens): 320
- Ratio EC50 (Rattus norvegicus [2]): 100

Structure (SMILES): CCCCCCCCc1ccc(CC[C@](N)(CO)COP(=O)(O)O)cc1 [FTY720-P]
- EC50 [1]: 1.3 nM

Structure (SMILES): CCc1cc(CN2CC(C(=O)O)C2)sc1-c1noc(-c2ccc(Oc3ccccc3)cc2)n1
- EC50 [3]: 1.5 nM
- EC50 [1]: 7400 nM
- EC50 [4]: > 20000 nM
- Ratio EC50 (Homo sapiens): > 5000
- Activity (Rattus norvegicus [5]): 27%
- Activity (Rattus norvegicus [6]): 11%
- Activity (Rattus norvegicus [7]): inactive
- ED50 (Rattus norvegicus [8]): 0.44 mg/kg
- Activity (Mus musculus [9]): Active
- Activity (Mus musculus [10]): Active
- Cmax [11]: 17.4 ng/mL
- Tmax [12]: 4 h
- half-life [13]: 12.4 h
- AUC(0-t) at 72 h [14]: 268 ng·h/mL
- Cmax [15]: 186 ng/mL
- Tmax [16]: 4 h
- half-life [17]: 8.73 h
- AUC(0-t) at 72 h [18]: 2670 ng·h/mL
- Cmax [19]: 135 ng/mL
- Tmax [20]: 2 h
- half-life [21]: 13.9 h
- AUC(0-t) at 72 h [22]: 1540 ng·h/mL
- Drug metabolism (Rattus norvegicus [23]): Active
- Drug metabolism (Rhesus monkey): Active
- Stability [24]: Stable
- Stability [25]: Stable
- EC50 [26]: 58 nM
- EC50 [27]: 17 nM
